Source: ChEMBL document CHEMBL1126568, “Nucleosides and nucleotides. 122. 2'-C-cyano-2'-deoxy-1-beta-D-arabinofuranosylcytosine and its derivatives. A new class of nucleoside with a broad antitumor spectrum” (J Med Chem, 1993)

Experiments:
Type in all cases: functional
Mus musculus [1] = test: Percent inhibition against M5076 mouse reticulum cell sarcoma after administration at 50 mg/kg orally on day 20; settings: M5076, 480 h, route oral
Procedure, shortened: (§1)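 Female BD2F1 mice (7-8 weeks, 20-25 g) were given 1 × 10^6 viable M5076 cells s.c. in the axillary region. Drug in saline or 5% DMA/0.5% CMC was given orally on days 1, 4, 7, 10, 13 and 16, with six mice per group and untreated controls. Tumor volume = 0.5 × length × width². Inhibition on day 20 = (1 − Vt/Vc) × 100.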

Mus musculus [2] = test: Tested for 60-day survivors after administration at 10 mg/kg orally in M5076 mouse reticulum cell sarcoma; settings: route oral
Procedure, shortened: (§2)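 Female BD2F1 mice were implanted s.c. with 1 × 10^6 M5076 cells and dosed orally on days 1, 4, 7, 10, 13 and 16. Vehicle was saline or 5% DMA in 0.5% CMC. Groups had six mice (three at 400 mg/kg), with nine untreated controls. The number of mice alive at 60 days was counted.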

Mus musculus [3] = test: Percent inhibition against M5076 mouse reticulum cell sarcoma after administration at 40 mg/kg orally on day 20; settings: M5076, 480 h, route oral; procedure, shortened: as §1
Mus musculus [4] = test: Percent inhibition against M5076 mouse reticulum cell sarcoma after administration at 10 mg/kg orally on day 20; settings: M5076, 480 h, route oral; procedure, shortened: as §1
Mus musculus [5] = test: Percent inhibition against M5076 mouse reticulum cell sarcoma after administration at 30 mg/kg orally on day 20; settings: M5076, 480 h, route oral; procedure, shortened: as §1
Mus musculus [6] = test: Weight change in M5076 mouse reticulum cell sarcoma after administration at 40 mg/kg orally; settings: route oral
Procedure, shortened: (§3)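 Mice were female BD2F1 bearing s.c. M5076 sarcoma (1 × 10^6 cells) and given oral drug on days 1, 4, 7, 10, 13 and 16. Body weight change (g) = average body weight on day 20 minus average on day 1.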

Mus musculus [7] = test: Percent treated was determined after administration at 20 mg/kg orally; settings: route oral
Procedure, shortened: (§4)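 In female BD2F1 mice bearing s.c. M5076 sarcoma (1 × 10^6 cells), drug was given orally on days 1, 4, 7, 10, 13 and 16, with six mice per treated group and nine untreated controls. T/C (%) = median survival day of treated mice / median survival day of untreated controls × 100.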

Mus musculus [8] = test: Tested for 60-day survivors after administration at 20 mg/kg orally in M5076 mouse reticulum cell sarcoma; settings: route oral; procedure, shortened: as §2
Mus musculus [9] = test: Percent treated was determined after administration at 30 mg/kg orally; settings: route oral; procedure, shortened: as §4
Mus musculus [10] = test: Tested for 60-day survivors after administration at 40 mg/kg orally in M5076 mouse reticulum cell sarcoma; settings: route oral; procedure, shortened: as §2
Mus musculus [11] = test: Percent treated was determined after administration at 40 mg/kg orally; settings: route oral; procedure, shortened: as §4
Mus musculus [12] = test: Tested for 60-day survivors after administration at 50 mg/kg orally in M5076 mouse reticulum cell sarcoma; settings: route oral; procedure, shortened: as §2
Mus musculus [13] = test: Weight change in M5076 mouse reticulum cell sarcoma after administration at 10 mg/kg orally; settings: route oral; procedure, shortened: as §3
Mus musculus [14] = test: Weight change in M5076 mouse reticulum cell sarcoma after administration at 50 mg/kg orally; settings: route oral; procedure, shortened: as §3
Mus musculus [15] = test: Percent treated was determined after administration at 10 mg/kg orally; settings: route oral; procedure, shortened: as §4
Mus musculus [16] = test: Weight change in M5076 mouse reticulum cell sarcoma after administration at 30 mg/kg orally; settings: route oral; procedure, shortened: as §3
Mus musculus [17] = test: Percent inhibition against M5076 mouse reticulum cell sarcoma after administration at 20 mg/kg orally on day 20; settings: M5076, 480 h, route oral; procedure, shortened: as §1
Mus musculus [18] = test: Percent treated was determined after administration at 50 mg/kg orally; settings: route oral; procedure, shortened: as §4
Mus musculus [19] = test: Weight change in M5076 mouse reticulum cell sarcoma after administration at 20 mg/kg orally; settings: route oral; procedure, shortened: as §3
Mus musculus [20] = test: Tested for 60-day survivors after administration at 30 mg/kg orally in M5076 mouse reticulum cell sarcoma; settings: route oral; procedure, shortened: as §2

In the case of `O=c1[nH]cc(F)c(=O)[nH]1` [FLUOROURACIL], the inhibition in vivo at 50 mg/kg (Mus musculus [1]) is reported as 28%, the Survivors (Mus musculus [2]) is reported as 6 and the inhibition in vivo at 40 mg/kg (Mus musculus [3]) is reported as 17%. It also gave an inhibition in vivo at 10 mg/kg (Mus musculus [4]) of 1%, an inhibition in vivo at 30 mg/kg (Mus musculus [5]) of 9% and a Weight change (Mus musculus [6]) of 2.1 g. It also gave a T/C (Mus musculus [7]) of 85%, a Survivors (Mus musculus [8]) of 6 and a T/C (Mus musculus [9]) of 86%. The Survivors (Mus musculus [10]) was 6, the T/C (Mus musculus [11]) was 79% and the Survivors (Mus musculus [12]) was 6. It also gave a Weight change (Mus musculus [13]) of 2.4 g, a Weight change (Mus musculus [14]) of 1.4 g and a T/C (Mus musculus [15]) of 94%. The Weight change (Mus musculus [16]) was 2.4 g, the inhibition in vivo at 20 mg/kg (Mus musculus [17]) was 6% and the T/C (Mus musculus [18]) was 79%. For the same molecule, the Weight change (Mus musculus [19]) was 2.2 g and the Survivors (Mus musculus [20]) was 6.
